# Test results: ChEMBL document CHEMBL3593156, “Bioactive Sesquiterpenes and Lignans from the Fruits of Xanthium sibiricum” (J Nat Prod, 2015)
# pIC50: −log10 of the molar value.
# Key:
# [1] = Antiinflammatory activity in C57BL6/J mouse BV2 cells assessed as inhibition of LPS-induced nitric oxide production after 24 hrs by Griess assay; assay type: functional, cell-based; settings: BV-2, 24 h
# Method in brief: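 Mouse (C57BL6/J) macrophages grown 24 h at 37 °C in RPMI1640, then given 1 μg/mL LPS plus test compounds for a further 24 h at 37 °C. Blank, LPS-only and dexamethasone (10−6 M) wells served as controls. Nitrite in supernatant was read with Griess reagent at 570 nm against a sodium nitrite standard.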
# Mus musculus [2] = test: Antiinflammatory activity in ICR mouse assessed as inhibition of croton oil-induced ear edema at 50 mg/ml administered 1 hr prior to croton oil challenge measured after 4 hrs relative to control; assay type: functional
# Method in brief: (§1)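 Male ICR mice (18−20 g, n = 10 per group) received 0.4 mg croton oil in […] acetone on the left ear. Treatment was applied 1 h before the croton oil, and the animals were killed 4 h after it. Edema was taken as the weight difference between 8 mm punches of the treated and untreated ears, expressed as % reduction versus control mice.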
# Coxsackievirus B3 = test: Antiviral activity against Coxsackievirus B3 infected in African green monkey Vero cells assessed as inhibition of virus-induced cytopathic effect; assay type: functional, organism-based; settings: Enterovirus B
# Method in brief: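 Vero cells (2.5 × 10^4/well) were plated for 24 h, infected 2 h with 100 TCID50 Coxsackievirus B3 (Nancy), then given compounds at various concentrations until control CPE reached 4+. Run in triplicate, at least three times. IC50 is the concentration inhibiting 50% of CPE (Reed and Muench). SI = TC50/IC50.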
# [3] = Cytotoxicity against African green monkey Vero cells assessed as growth inhibition by CPE assay; assay type: cell-based; settings: chlorocebus sabaeus, read-out: TC50 (the source's name)
# Method in brief: (§2)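 Vero or MDCK cells (2.5 × 10^4/well) were seeded and incubated overnight. Medium was then replaced with compounds at various concentrations in triplicate. After a 2-day incubation, cytotoxicity was scored by CPE. TC50 is the concentration inhibiting 50% of cell growth versus controls (Reed and Muench). Values are means of three independent determinations.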
# [4] = Selectivity index, ratio of TC50 for African green monkey Vero cells to IC50 for Coxsackievirus B3-induced cytopathic effect in African green monkey Vero cells; assay type: toxicity, cell-based; settings: read-out: Selectivity Index
# Method in brief: (§3)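 Vero cells (2.5 × 10^4 cells/well). TC50: cells incubated overnight, compounds applied in triplicate for 2 days, CPE read, 50% growth inhibition versus controls by Reed and Muench. IC50: cells infected 2 h with 100 TCID50 CVB3 (Nancy), compounds added until control CPE 4+, 50% CPE inhibition by Reed and Muench. SI = TC50/IC50.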
# [5] = Cytotoxicity against MDCK cells assessed as growth inhibition by CPE assay; assay type: cell-based, Canis lupus familiaris; settings: dog, read-out: TC50 (the source's name); method in brief: as §2
# [6] = Antiviral activity against Influenza A virus (A/FM/1/47(H1N1)) infected in MDCK cells assessed as inhibition of virus-induced cytopathic effect; assay type: functional, cell-based, Influenza A virus (A/Fort Monmouth/1/1947(H1N1))
# Method in brief: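 MDCK cells (2.5 × 10^4 cells/well) plated 24 h, PBS-washed, infected 2 h with 100 TCID50 influenza A/FM/1/47 (H1N1); compounds at various concentrations added, incubation until control CPE reached 4+. Triplicate, at least three separate runs; IC50 = minimal concentration inhibiting 50% CPE, Reed and Muench method.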
# [7] = Selectivity index, ratio of TC50 for MDCK cells to IC50 for Influenza A virus (A/FM/1/47(H1N1))-induced cytopathic effect in MDCK cells; assay type: toxicity, cell-based; settings: dog, read-out: Selectivity Index
# Method in brief: as §3, with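 “MDCK” for “Vero”, “IC50: PBS-washed” for “IC50:”, “influenza A/FM/1/47 (H1N1),” for “CVB3 (Nancy),”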
# Mus musculus [8] = test: Antiinflammatory activity in ICR mouse assessed as inhibition of croton oil-induced ear edema at 1 mg/ml administered 1 hr prior to croton oil challenge measured after 4 hrs relative to control; assay type: functional; method in brief: as §1
smiles,measurement,setting,value
C=C1C(=O)O[C@@H]2C=C(CCC(C)=O)[C@@H](C)CC[C@@H]12,pIC50,[1],5.07
same,inhibition (INH),Mus musculus [2],<20%
same,pIC50,Coxsackievirus B3,5.19
same,CC50,[3],19.2 µM
same,selectivity ratio,[4],3
same,CC50,[5],19.3 µM
same,pIC50,[6],5.07
same,selectivity ratio,[7],2.2
C=C1C(=O)O[C@H]2C[C@H](C)C(CCC(C)=O)=CC[C@H]12,pIC50,[1],5.25
same,inhibition (INH),Mus musculus [2],46.9%
same,pIC50,Coxsackievirus B3,< 4.46
same,pIC50,[6],< 4.46
C=C1[C@H]2C[C@H]2[C@]2(C)CC(=O)C3=C(C)C(=O)O[C@@H]3[C@@H]12,pIC50,[1],< 5.00
same,pIC50,Coxsackievirus B3,< 4.46
same,pIC50,[6],< 4.46
C=C1[C@@H]2C[C@@H]2[C@@]2(C)C=C3OC(=O)C(C)=C3[C@@H](O)[C@H]12,pIC50,[1],< 5.00
same,pIC50,Coxsackievirus B3,< 4.46
same,pIC50,[6],< 4.46
COC(=O)CC1=CC[C@H]2[C@H](C[C@@H]1C)OC(=O)[C@H]2C,pIC50,[1],< 5.00
same,pIC50,Coxsackievirus B3,< 4.46
same,pIC50,[6],< 4.46
C[C@H]1C[C@@H]2OC(=O)[C@H](C)[C@H]2C=CC1=O,pIC50,[1],< 5.00
same,pIC50,Coxsackievirus B3,< 4.46
same,pIC50,[6],< 4.46
C[C@@H]1C(=O)O[C@H]2C[C@H](C)C(C(=O)O)=CC[C@@H]21,pIC50,[1],< 5.00
same,pIC50,Coxsackievirus B3,< 4.46
same,pIC50,[6],< 4.46
C[C@H]1C[C@@H]2OC(=O)[C@H](C)[C@H]2CC=C1C(=O)O,pIC50,[1],< 5.00
same,pIC50,Coxsackievirus B3,< 4.46
same,pIC50,[6],< 4.46
C[C@H]1C[C@@H]2OC(=O)[C@H](C)[C@H]2CC=C1C=O,pIC50,[1],< 5.00
same,pIC50,Coxsackievirus B3,< 4.46
same,pIC50,[6],< 4.46
C=C1C(=O)O[C@H]2C[C@H](C)C(C=O)=CC[C@H]12,pIC50,[1],5.52
same,inhibition (INH),Mus musculus [2],<20%
same,pIC50,Coxsackievirus B3,4.72
same,CC50,[3],69.3 µM
same,selectivity ratio,[4],3.6
same,CC50,[5],48.1 µM
same,pIC50,[6],5.19
same,selectivity ratio,[7],7.5
COc1cc([C@H]2Oc3c(OC)cc(C(=O)[C@@H](O)CO)cc3[C@@H]2CO)ccc1O,pIC50,[1],< 5.00
same,pIC50,Coxsackievirus B3,< 4.46
same,pIC50,[6],< 4.46
COc1cc([C@@H]2Oc3c(OC)cc(C(=O)[C@H](O)CO)cc3[C@H]2CO)ccc1O,pIC50,[1],< 5.00
same,pIC50,Coxsackievirus B3,< 4.46
same,pIC50,[6],< 4.46
CC(O)CCC1=CC[C@H]2[C@@H](C[C@@H]1C)OC(=O)[C@@H]2C (stereo not given in full),pIC50,[1],5.24
same,pIC50,Coxsackievirus B3,< 4.46
same,pIC50,[6],< 4.46
CC(=O)/C=C/C1=CC[C@H]2[C@H](C[C@@H]1C)OC(=O)[C@@H]2C,pIC50,[1],5.43
same,inhibition (INH),Mus musculus [2],<20%
same,pIC50,Coxsackievirus B3,< 4.46
same,pIC50,[6],< 4.46
CC(=O)CCC1=CC[C@H]2[C@H](C[C@@H]1C)OC(=O)[C@@H]2C,pIC50,[1],< 5.00
same,inhibition (INH),Mus musculus [2],<20%
same,pIC50,Coxsackievirus B3,5.19
same,CC50,[3],77.6 µM
same,selectivity ratio,[4],12.1
same,pIC50,[6],< 4.46
CC(=O)/C=C/C1=CC[C@H]2[C@H](C[C@@H]1C)OC(=O)[C@H]2C,pIC50,[1],< 5.00
same,pIC50,Coxsackievirus B3,< 4.46
same,pIC50,[6],< 4.46
CC1=C2C[C@H]3[C@@]4(CO4)[C@H](O)C=C[C@]3(C)C[C@@H]2OC1=O,pIC50,[1],< 5.00
same,pIC50,Coxsackievirus B3,4.72
same,CC50,[3],69.3 µM
same,selectivity ratio,[4],3.6
same,CC50,[5],100 µM
same,pIC50,[6],4.48
same,selectivity ratio,[7],3
CC(=C/C(=O)O)/C=C/[C@]1(O)[C@@]2(C)CO[C@]1(C)C[C@@H](O)C2,pIC50,[1],< 5.00
same,pIC50,Coxsackievirus B3,< 4.46
same,pIC50,[6],< 4.46
CC(=C/C(=O)O)/C=C/[C@]1(O)[C@@]2(C)CO[C@]1(C)CC(=O)C2,pIC50,[1],< 5.00
same,pIC50,Coxsackievirus B3,< 4.46
same,pIC50,[6],< 4.46
COc1cc(C(O)C(CO)Oc2ccc(C(=O)O)cc2OC)ccc1O (stereo not given),pIC50,[1],< 5.00
same,pIC50,Coxsackievirus B3,< 4.46
same,CC50,[5],100 µM
same,pIC50,[6],5.08
same,selectivity ratio,[7],11.9
CCOC(=O)c1ccc(O)c(O)c1,pIC50,[1],< 5.00
same,pIC50,Coxsackievirus B3,4.95
same,CC50,[3],23.1 µM
same,selectivity ratio,[4],2.1
same,pIC50,[6],< 4.46
C[C@@H]1C[C@H]2[C@@H]3CCC4=CC(=O)C=C[C@]4(C)[C@@]3(F)[C@@H](O)C[C@]2(C)[C@@]1(O)C(=O)CO [DEXAMETHASONE],pIC50,[1],7.60
same,inhibition (INH),Mus musculus [8],70.5%
CCOC(=O)/C=C/c1ccc(O)c(O)c1 [ETHYL CAFFEATE],pIC50,[1],5.60
same,pIC50,Coxsackievirus B3,< 4.46
same,CC50,[5],19.3 µM
same,pIC50,[6],5.43
same,selectivity ratio,[7],5.2
C=C1CC=C[C@]2(C)C[C@]3(O)OC(=O)C(C)C3=C[C@@H]12 (stereo not given in full) [HYDROXYLINDESTENOLIDE],pIC50,[1],5.41
same,inhibition (INH),Mus musculus [2],37.7%
same,pIC50,Coxsackievirus B3,< 4.46
same,pIC50,[6],< 4.46
CCOC(=O)C1=C[C@@H](OC(CC)CC)[C@H](NC(C)=O)[C@@H](N)C1 [OSELTAMIVIR],CC50,[5],3120 µM
same,pIC50,[6],5.57
same,selectivity ratio,[7],1140
Cc1cc(CCCOc2c(C)cc(-c3noc(C(F)(F)F)n3)cc2C)on1 [PLECONARIL],pIC50,Coxsackievirus B3,8.60
same,CC50,[3],40.5 µM
same,selectivity ratio,[4],16200
NC(=O)c1ncn([C@@H]2O[C@H](CO)[C@@H](O)[C@H]2O)n1 [RIBAVIRIN],pIC50,Coxsackievirus B3,2.92
same,selectivity ratio,[4],6.8
